# Laboratory results taken from ChEMBL document CHEMBL3875213, “Quinolines: Microwave-assisted synthesis and their antifungal, anticancer and radical scavenger properties” (Bioorg Med Chem, 2017).
# Active and inactive are the calls of the source. The rule behind the calls is not given here.
# Tests used:
# Candida albicans [1] = assay: Growth inhibition of Candida albicans ATCC 10231 at 3.9 ug/ml incubated for 48 hrs under dark condition by broth microdilution assay relative to amphotericin B; assay type: functional; conditions: ATCC 10231, 48 h, read-out: GI
# In short: (§1)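 Yeast broth microdilution (CLSI M27-A3), RPMI-1640, inoculum 1-5 x 10^3 CFU/mL, DMSO ≤1%, 48 h at 30 °C in a moist, dark chamber. […]. Triplicate; amphotericin B as positive control.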
# Candida albicans [2] = assay: Growth inhibition of Candida albicans ATCC 10231 at 7.81 ug/ml incubated for 48 hrs under dark condition by broth microdilution assay relative to amphotericin B; assay type: functional; conditions: ATCC 10231, 48 h, read-out: GI; in short: as §1
# Candida albicans [3] = assay: Growth inhibition of Candida albicans ATCC 10231 at 15.62 ug/ml incubated for 48 hrs under dark condition by broth microdilution assay relative to amphotericin B; assay type: functional; conditions: ATCC 10231, 48 h, read-out: GI; in short: as §1
# Candida albicans [4] = assay: Growth inhibition of Candida albicans ATCC 10231 at 31.25 ug/ml incubated for 48 hrs under dark condition by broth microdilution assay relative to amphotericin B; assay type: functional; conditions: ATCC 10231, 48 h, read-out: GI; in short: as §1
# Candida albicans [5] = assay: Growth inhibition of Candida albicans ATCC 10231 at 62.5 ug/ml incubated for 48 hrs under dark condition by broth microdilution assay relative to amphotericin B; assay type: functional; conditions: ATCC 10231, 48 h, read-out: GI; in short: as §1
# Candida albicans [6] = assay: Growth inhibition of Candida albicans ATCC 10231 at 125 ug/ml incubated for 48 hrs under dark condition by broth microdilution assay relative to amphotericin B; assay type: functional; conditions: ATCC 10231, 48 h, read-out: GI; in short: as §1
# Candida albicans [7] = assay: Growth inhibition of Candida albicans ATCC 10231 at 250 ug/ml incubated for 48 hrs under dark condition by broth microdilution assay relative to amphotericin B; assay type: functional; conditions: ATCC 10231, 48 h, read-out: GI; in short: as §1
# Candida albicans [8] = assay: Antifungal activity against Candida albicans ATCC 10231 incubated for 48 hrs under dark condition by broth microdilution assay; assay type: functional; conditions: ATCC 10231, 48 h
# In short: (§2)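 Broth microdilution per CLSI M27-A3 in RPMI-1640. Inocula adjusted to 1-5 x 10^3 CFU/mL. Stocks in DMSO (≤1%), final 3.9-250.0 µg/mL. Incubated 48 h at 30 °C in a moist, dark chamber, read at OD 405. % inhibition computed from growth and sterility control wells, run in triplicate. MIC80/MIC50 taken from four-parameter logistic concentration-response curves; amphotericin B as positive control.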
# [9] = Antifungal activity against Cryptococcus neoformans ATCC 32264 incubated for 48 hrs under dark condition by broth microdilution assay; assay type: functional; in short: as §2
# [10] = Antiproliferative activity against human NCI-H226 cells harboring TP53 mutant after 24 hrs by MTT assay; assay type: functional, cell-based; conditions: NCI-H226, 24 h
# In short: (§3)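 Cells grown in medium with 10% foetal bovine serum and 1% L-glutamine at 37 °C, 5% CO2, seeded at 1 x 10^5 cells/well. Exposed to compound at 1.0-1,000 µg/mL for 24 h. MTT added, absorbance read at 540 nm 3 h later. IC50 obtained by non-linear regression of viability data.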
# [11] = Antioxidant activity assessed as DPPH radical scavenging activity at 160 uM incubated for 30 mins under dark condition; assay type: functional
# In short: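 Compound at 160 µM incubated with 100 µM DPPH in ethanolic medium, stirred in the dark for 30 min, read at 517 nm. Resveratrol as positive control. Three independent experiments, each in triplicate.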
# [12] = Antiproliferative activity against human TOV21G harboring wild type TP53 cells after 24 hrs by MTT assay; assay type: functional, cell-based; in short: as §3
# [13] = Antiproliferative activity against human Hep2C cells after 24 hrs by MTT assay; assay type: functional, cell-based; in short: as §3
# [14] = Antioxidant activity assessed as fluorescent light-induced superoxide anion scavenging activity at 160 uM incubated for 10 mins by nitroblue tetrazolium dye based assay; assay type: functional
# In short: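 Superoxide generated photochemically in 50 mM phosphate buffer pH 7.8 with 13 mM L-methionine, 75 µM nitroblue tetrazolium, 100 µM EDTA and 2 µM riboflavin. Compound at 160 µM. 10 min at 25 °C under fluorescent light; dark controls. Read at 575 nm. Resveratrol as positive control; three independent experiments in triplicate.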
# [15] = Antiproliferative activity against human CCD-19Lu cells after 24 hrs by MTT assay; assay type: cell-based; in short: as §3
# NCI-H226 = assay: Selectivity index, ratio of IC50 for human CCD-19Lu cells to IC50 for human NCI-H226 cells; assay type: functional
# In short: (§4)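 Selectivity index equals IC50 in non-tumour CCD 19-Lu lung fibroblasts divided by IC50 in the tumour line. Both IC50s come from the 24 h MTT assay (read at 540 nm) over 1.0-1,000 µg/mL.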
# [16] = Selectivity index, ratio of IC50 for human CCD-19Lu cells to IC50 for human Hep2C cells; assay type: functional; in short: as §4
# [17] = Antioxidant activity assessed as DPPH radical scavenging activity incubated for 30 mins under dark condition; assay type: functional
# In short: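 DPPH (100 µM) in ethanolic medium, stirred 30 min in the dark, absorbance at 517 nm. Compound varied from 0 to 160 µg/mL to find the concentration scavenging 50% of radicals. Three independent experiments, each in triplicate.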
# [18] = Antioxidant activity assessed as fluorescent light-induced superoxide anion scavenging activity incubated for 10 mins by nitroblue tetrazolium dye based assay; assay type: functional
# In short: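 Riboflavin/light superoxide system: 50 mM phosphate pH 7.8, 13 mM L-methionine, 75 µM NBT, 100 µM EDTA, 2 µM riboflavin, compound 0-200 µg/mL. Fluorescent light for 10 min at 25 °C, dark controls, scavenging measured at 575 nm. Resveratrol as reference.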
# [19] = Selectivity index, ratio of IC50 for human CCD-19Lu cells to IC50 for human TOV21G cells; assay type: functional; in short: as §4
Structure (SMILES),inhibition of growth at 3.9 µg/mL (Candida albicans [1]),inhibition of growth at 7.81 µg/mL (Candida albicans [2]),inhibition of growth at 15.62 µg/mL (Candida albicans [3]),inhibition of growth at 31.25 µg/mL (Candida albicans [4]),inhibition of growth at 62.5 µg/mL (Candida albicans [5]),inhibition of growth at 125 µg/mL (Candida albicans [6]),inhibition of growth at 250 µg/mL (Candida albicans [7]),MIC50 (Candida albicans [8]),MIC80 (Candida albicans [8]),MIC50 [9],MIC80 [9],IC50 [10],Activity [11],IC50 [12],IC50 [13],Activity [14],IC50 [15],Ratio IC50 (NCI-H226),Ratio IC50 [16],SC50 [17],further results
O=[N+]([O-])c1cccc(-c2cc(-c3ccccc3)c3cc(Br)ccc3n2)c1,0%,0%,3.43%,4.86%,4.99%,5.11%,9.14%,> 250 µg/mL,> 250 µg/mL,> 250 µg/mL,> 250 µg/mL,8.5 µM,35 to 40%,–,–,–,–,–,–,–,–
Fc1ccc(-c2cc(-c3ccccc3)c3cc(Br)ccc3n2)cc1,0.19%,1.37%,4.24%,4.35%,4.13%,6.09%,17.2%,> 250 µg/mL,> 250 µg/mL,15.6 µg/mL,> 250 µg/mL,–,–,570 µM,5 µM,Active,–,–,–,–,–
Clc1ccc(-c2cc(-c3ccccc3)c3cc(Br)ccc3n2)cc1,0%,0%,6.88%,6.78%,9.38%,24.7%,50.5%,250 µg/mL,> 250 µg/mL,250 µg/mL,> 250 µg/mL,1.58 µM,45 to 55%,–,269 µM,–,528 µM,356,1,180 µM,SC50 [18]: > 250 µM
c1ccc(-c2cc(-c3ccccc3)c3c4c(ccc3n2)OCO4)cc1,0%,0%,3.62%,5.74%,8.77%,13.5%,24.2%,> 250 µg/mL,> 250 µg/mL,31.2 µg/mL,250 µg/mL,40 µM,–,–,951 µM,Active,354 µM,8,0,–,–
Brc1ccc2nc(-c3ccco3)cc(-c3ccccc3)c2c1,1.75%,4.37%,8.68%,13.1%,21.5%,43.2%,83.3%,62.5 µg/mL,125 µg/mL,62.5 µg/mL,250 µg/mL,30 µM,45 to 55%,877 µM,102 µM,–,631 µM,21,6,82.7 µM,Activity [9]: Dose-dependent effect; Ratio IC50 [19]: 0; SC50 [18]: > 250 µM
N#Cc1ccc(-c2cc(-c3ccccc3)c3cc(Br)ccc3n2)cc1,0%,0%,0%,2.44%,2.54%,4.86%,5.75%,> 250 µg/mL,> 250 µg/mL,> 250 µg/mL,> 250 µg/mL,–,–,–,98.8 µM,Active,–,–,–,–,–
